Measured values from ChEMBL document CHEMBL2406995, “Cytotoxic indole alkaloids from Tabernaemontana divaricata” (J Nat Prod, 2013).

Tests used:
Format in all cases: functional, cell-based
[1] = Cytotoxicity against human […] cells after 48 hrs by MTT assay
How it was run: (§1)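 Adherent cells grown in RPMI1640 or DMEM plus 10% FBS at 37 °C, 5% CO2. They were seeded in 96-well plates and left 12 h to adhere before dosing. MTT viability was used to plot growth curves, and IC50 was calculated by Reed and Muench's method.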

SW480 = assay: Cytotoxicity against human SW480 cells after 48 hrs by MTT assay; settings: SW480, 48 h; how it was run: as §1
A549 = assay: Cytotoxicity against human A549 cells after 48 hrs by MTT assay; settings: A549, 48 h; how it was run: as §1
MCF7 = assay: Cytotoxicity against human MCF7 cells after 48 hrs by MTT assay; settings: MCF7, 48 h; how it was run: as §1
HL-60 = assay: Cytotoxicity against human HL60 cells after 48 hrs by MTT assay; settings: HL-60, 48 h
How it was run: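 Suspension (leukemia) cells seeded just before drug addition at an initial density of 1 × 10^5 cells/mL. They were grown in RPMI1640 or DMEM with 10% FBS, 5% CO2, 37 °C. Cells were exposed for 48 h to […], 0.32, 1.6, 8 and 40 μM in triplicate, with cisplatin as positive control. Viability was read by MTT and IC50 was derived by Reed and Muench's method.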

CC[C@H]1C[C@@H]2CN3CCc4c([nH]c5c([C@H]6C[C@H]7[C@]8(C(=O)OC)CO[C@H](N(C)[C@H]8Cc8c6[nH]c6ccccc86)[C@@]76O[C@@H]6C)c(OC)ccc45)[C@](C(=O)OC)(C2)[C@H]13
IC50 [1]: 3.41 µM
IC50 (SW480): 2.59 µM
IC50 (A549): 3.52 µM
IC50 (MCF7): 3.1 µM
IC50 (HL-60): 0.79 µM

CC[C@H]1C[C@H]2C[C@H]3c4[nH]c5ccc(OC)cc5c4CCN([C@@H]13)[C@@H]2CC(C)=O
IC50 [1]: 14.8 µM
IC50 (SW480): 13 µM
IC50 (A549): 28.5 µM
IC50 (MCF7): 13.2 µM
IC50 (HL-60): 3.88 µM

C/C=C1/CN(C)[C@H]2Cc3c([nH]c4ccccc34)[C@H](c3cc4[nH]c5c(c4cc3OC)CCN3C[C@H]4C[C@H](CC)[C@H]3[C@@]5(C(=O)OC)C4)C[C@H]1[C@]2(CO)C(=O)OC
IC50 [1]: 9.86 µM
IC50 (SW480): 16.5 µM
IC50 (A549): 16.5 µM
IC50 (MCF7): 13.3 µM
IC50 (HL-60): 2.35 µM

C/C=C1/CN(C)[C@H]2Cc3c([nH]c4ccccc34)[C@H](c3cc4[nH]c5c(c4cc3OC)CCN3C[C@H]4C[C@H](CC)[C@H]3[C@H]5C4)C[C@H]1[C@]2(CO)C(=O)OC
IC50 [1]: 14.8 µM
IC50 (SW480): 13 µM
IC50 (A549): 28.5 µM
IC50 (MCF7): 13.2 µM
IC50 (HL-60): 3.88 µM

C/C=C1/CN(C)[C@H]2Cc3c([nH]c4ccccc34)[C@H](c3cc4c5c([nH]c4cc3OC)[C@]3(C(=O)OC)C[C@@H]4C[C@H](CC)[C@@H]3N(CC5)C4)C[C@H]1[C@]2(CO)C(=O)OC
IC50 [1]: 12.3 µM
IC50 (SW480): 13.4 µM
IC50 (A549): 14.8 µM
IC50 (MCF7): 12.6 µM
IC50 (HL-60): 2.68 µM

C/C=C1/CN(C)[C@H]2Cc3c([nH]c4ccccc34)[C@@H](c3c(O)ccc4c5c([nH]c34)[C@]3(C(=O)OC)C[C@H]4C[C@H](CC)[C@@H]3N(CC5)C4)C[C@@H]1[C@]2(CO)C(=O)OC
IC50 [1]: 3.75 µM
IC50 (SW480): 2.72 µM
IC50 (A549): 9.4 µM
IC50 (MCF7): 3.02 µM
IC50 (HL-60): 2.9 µM

CC[C@@]12CC[C@@H]3N(C)c4ccc([C@@H]5[C@H]6O[C@H]6[C@@]6(CC)CC(C(=O)OC)=C7Nc8c(cc(O)c(OC)c8OC)[C@@]78CCN5[C@@H]68)cc4[C@@]34CCN(C[C@H]3O[C@H]31)[C@@H]24 [CONOFOLINE]
IC50 [1]: 10.3 µM
IC50 (SW480): 13.7 µM
IC50 (A549): 10.3 µM
IC50 (MCF7): 14 µM
IC50 (HL-60): 0.8 µM

CC[C@@]12CC(C(=O)OC)=C3Nc4cc5c(cc4[C@@]34CCN(C[C@H]3O[C@H]31)[C@@H]24)[C@@H]1[C@H](O5)[C@@H](O)[C@@]2(CC)CC(C(=O)OC)=C3Nc4c(cc(O)c(OC)c4OC)[C@@]34CCN1[C@@H]24 [CONOPHYLLINE]
IC50 [1]: 0.35 µM
IC50 (SW480): 1.49 µM
IC50 (A549): 0.21 µM
IC50 (MCF7): 1.02 µM
IC50 (HL-60): 0.17 µM
